# PubChem BioAssay AID652011 (Sanford-Burnham Center for Chemical Genomics, 2013)
# Values joined by “and” are separate entries in the source; they are usually repeats but may differ in a detail not shown here. Identical values can stand only once.
# Target: Hypoxia-inducible factor 1-alpha (Homo sapiens) (UniProt Q16665)
# Experiment: HIF reporter inhibition across pancreatic and renal lines – cell-based, luminescence, MIAPaCa-2, 786-0, panel, SAR follow-up (AID 652011)
# Details: MIAPaCa-2/PANC HIF reporter, luciferase luminescence, desferoxamine, overnight, HIF1a, run 2; at 99 µM (top of the series)
# How it was run: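 Probe or stimulus: desferoxamine stimulus / Schedule: overnight compound incubation at 37 °C, 10 min reagent / Dosing: compounds from 10 mM and 0.3125 mM stocks, 1% DMSO final / Signal: luciferase luminescence with One-Glo reagent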
# Chain of Hypoxia-inducible factor 1-alpha (Homo sapiens) (Q16665 whole entry, looked up): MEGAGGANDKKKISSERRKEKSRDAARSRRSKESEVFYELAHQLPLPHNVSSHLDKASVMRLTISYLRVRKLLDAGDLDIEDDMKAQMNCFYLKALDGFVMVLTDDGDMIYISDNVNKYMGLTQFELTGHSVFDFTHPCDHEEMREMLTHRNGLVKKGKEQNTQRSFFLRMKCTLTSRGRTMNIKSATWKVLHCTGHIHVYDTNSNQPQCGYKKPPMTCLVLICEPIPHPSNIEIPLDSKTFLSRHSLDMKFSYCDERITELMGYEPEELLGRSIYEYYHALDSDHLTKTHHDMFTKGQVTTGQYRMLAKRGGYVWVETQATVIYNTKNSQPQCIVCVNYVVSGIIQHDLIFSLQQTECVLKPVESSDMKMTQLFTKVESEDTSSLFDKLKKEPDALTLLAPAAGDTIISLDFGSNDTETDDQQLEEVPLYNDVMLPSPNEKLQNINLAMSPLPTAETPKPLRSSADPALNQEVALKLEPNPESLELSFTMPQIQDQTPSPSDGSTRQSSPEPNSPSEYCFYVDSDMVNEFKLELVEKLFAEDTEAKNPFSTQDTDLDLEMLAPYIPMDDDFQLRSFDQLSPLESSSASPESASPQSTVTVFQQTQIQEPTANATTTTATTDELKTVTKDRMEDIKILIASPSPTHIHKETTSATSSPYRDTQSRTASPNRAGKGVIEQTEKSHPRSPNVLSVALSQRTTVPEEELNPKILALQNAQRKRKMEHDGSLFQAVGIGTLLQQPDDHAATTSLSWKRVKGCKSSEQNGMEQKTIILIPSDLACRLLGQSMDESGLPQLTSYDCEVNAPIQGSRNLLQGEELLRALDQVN
row,SMILES,inhibition
1,CCCCc1ccc(-c2noc(CCC(=O)NC)n2)cc1,9.8%
2,CCNC(=O)CCc1nc(-c2c(Cl)cccc2Cl)no1,28.8%
3,CNC(=O)CCc1nc(-c2ccc(Cl)cc2)no1,-33.8%
4,CC(C)CNC(=O)CCc1nc(-c2ccc(C(C)(C)C)cc2)no1,2.19%
5,CCOc1ccccc1NC(=O)CCc1nc(-c2ccc(C(C)(C)C)cc2)no1,60%
6,CCNC(=O)CCc1nc(-c2cccc(C)c2)no1,-31.6%
7,CCc1ccc(-c2noc(CCC(=O)NC)n2)cc1,-34.1%
8,CNC(=O)CCc1nc(-c2ccc(F)cc2)no1,-36.7%
9,C=CCNC(=O)CCc1nc(-c2ccc(C(C)(C)C)cc2)no1,34.7%
10,CC(C)(C)c1ccc(-c2noc(CCC(=O)NC3CCCC3)n2)cc1,81.4%
11,CC(C)(C)c1ccc(-c2noc(CCC(N)=O)n2)cc1,31.2% and -6.5%
